# Shown are actives, neighbours in structure and some others; about 3% of the full set was active somewhere.
# 5HT1a antag: blocks the human serotonin 5-HT1a receptor | P08908 | CHO 5-HT1a Ga15 NFAT-bla reporter, antagonist mode | inhibition, % at 10 µM | actives 0.68% (n = 62,000) | AID 612;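 active = inhibition above the mean of all tested compounds plus 3 SD, cut at about 43% in these data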;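 note: receptor stimulated by 5-CT agonist at 100 nM near EC80; beta-lactamase reporter measured by ratiometric fluorescence of a cleavable substrate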
# 5HT1E antag: 5-HT1E (human) receptor antagonism; P28566; CHO 5-HT1E Ga15 NFAT-bla reporter, FRET, antagonist; inhibition, % at 6 µM; actives 0.99% (n = 65,000); AID 571;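 active = inhibition above a set limit, the mean inhibition across every tested compound plus 3 SD, cut at about 29% in these data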;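 note: signal is the 460 over 535 nm emission ratio of beta-lactamase substrate; 0% = agonist plus DMSO wells and 100% = wells without agonist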
# Target sequence (P28566 whole entry, looked up): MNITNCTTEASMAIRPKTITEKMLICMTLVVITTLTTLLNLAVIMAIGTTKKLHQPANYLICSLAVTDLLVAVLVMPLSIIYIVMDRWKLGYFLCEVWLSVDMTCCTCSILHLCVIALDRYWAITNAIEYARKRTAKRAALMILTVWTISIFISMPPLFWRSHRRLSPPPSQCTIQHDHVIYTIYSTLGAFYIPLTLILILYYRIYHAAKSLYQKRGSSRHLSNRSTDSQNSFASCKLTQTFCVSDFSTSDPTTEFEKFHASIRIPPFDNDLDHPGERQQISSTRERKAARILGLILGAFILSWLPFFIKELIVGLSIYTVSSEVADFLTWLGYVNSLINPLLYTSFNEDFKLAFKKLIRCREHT
# 5HT1E ag: 5-HT1E (human) receptor agonism | CHO 5-HT1E Ga15 NFAT-bla reporter, FRET; 0% DMSO wells, 100% control agonist wells | actives 0.69% (n = 65,000) | P28566 | AID 574 | activation, % at 6 µM;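 active = activation above a set limit, the screen-wide mean activation plus 3 SD, cut at about 8.5% in these data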;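 note: 100% = positive control agonist at 1 µM giving full maximal response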
# S1P3 agonist: activates the human S1P3 receptor | Q99500 | S1P3 NFAT-BLA reporter cells, agonism, FRET ratio; relative to 1 µM S1P, basal subtracted | activation, % at 4.5 µM | actives 0.1% (n = 60,000);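 active = activation above the screen-wide mean plus 3 SD, cut at about 4.5% in these data, passing the limit was not always enough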
#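 Assay system: stable CHO line with human S1P3, Gα16, NFAT-BLA reporter; Detection: FRET β-lactamase substrate fluorescence, excitation 405 nm, 460/535 nm emission ratio, background-subtracted; Read-out: percent activation versus median 1 µM S1P response, basal-subtracted, per plate; Incubation: cells plated overnight, compound 4 h 37 °C, substrate 2 h RT.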
# S1P1 ag-PAM: activates or potentiates agonism at human S1P1 receptor; P21453; S1P1 CRE-bla cells, forskolin, beta-lactamase FRET, potentiator mode; S1P1 agonist co-added at EC20, 2 nM; 100% = saturating reference agonist, 0% = basal; activation, % at 9.5 µM; actives 0.57% (n = 56,000);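 active = activation above a cutoff set at the mean activation of all tested compounds plus 3 SD, cut at about 54% in these data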;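 note: forskolin at 4 µM as EC80 and the EC20 agonist is SEW2871; 100% = SEW2871 at its EC100 plus forskolin at EC80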
# 5HT1a ag: agonists of human 5-HT1a serotonin receptor; P08908; CHO 5-HT1a Ga15 NFAT-bla reporter, FRET ratio; 0% basal, 100% maximal reference agonist; activation, % at 10 µM; actives 0.56% (n = 65,000); AID 567;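 active = activation above the screen-wide mean activation plus 3 SD, cut at about 19% in these data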;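 note: 0% = DMSO wells and 100% = 5-CT at EC100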
# The depositor's hits bear a star; . = no result given.
SMILES,5HT1a antag,5HT1E antag,5HT1E ag,S1P3 agonist,S1P1 ag-PAM,5HT1a ag
COc1ccccc1-c1nnc2n1N=C(c1ccc(O)c(O)c1)CS2,.,65.6*,-0.7,-5.0,0.2,-0.4
O=C(CN1CCOCC1)Nc1ccc(C2CCCCC2)cc1,-12.9,-0.1,-0.2,0.3,-0.6,0.9
COCCn1c(N)c(C(=O)NCc2cccs2)c2nc3ccccc3nc21,-23.0,13.2,2.0,2.7,-45.0,10.7
CCOC(=O)c1c(NC(=O)CSc2nnc(-c3cccnc3)o2)sc(C(C)=O)c1C,0.4,30.4*,-0.5,-1.5,4.6,-0.9
CN(C)CCCN1c2ccccc2Sc2ccc(Cl)cc21,.,-7.5,8.7*,-1.7,-5.6,0.9
CC1CCN(C(=O)COC(=O)c2cc3ccccc3cc2O)CC1,13.0,9.6,-0.1,-0.4,5.4,-3.2
N#Cc1ccccc1Sc1ccccc1C(=O)OCc1nnc(-c2ccccc2)o1,5.9,0.0,0.8,-0.2,9.0,1.4
CCCn1c(=O)c2ccccc2n2c(SCC(=O)NCc3cccs3)nnc12,14.3,6.5,0.8,-0.6,10.8,4.1
CCOc1ccccc1N1CCN(CC(O)COc2ccc3c(C)cc(=O)oc3c2)CC1 (stereo not given),89.1*,5.6,-0.1,.,.,5.3
c1ccc(CSCc2cn3ccsc3n2)cc1,-2.8,-10.9,-0.3,-0.9,4.2,-2.7
Cc1cc(C2C(=O)CC(=O)CC2c2ccccc2)on1 (stereo not given),6.6,6.0,12.2*,0.0,-3.2,-1.1
CSc1cccc(NC(=O)Nc2ccccc2)c1,25.9,17.5,10.1*,-1.8,11.1,0.1
COc1cccc2c1C(=O)c1c(O)c3c(c(O)c1C2=O)C[C@@](O)(C(C)=O)C[C@@H]3O[C@H]1C[C@H](N)[C@H](O)[C@H](C)O1,.,57.0*,-1.2,-1.6,120.4,0.5
CCCc1cc(C(=O)NC2CCCCC2)no1,11.2,11.0,0.3,-0.5,3.2,-1.1
Cn1c(=O)n(CC(N)=O)c2ccccc21,8.9,8.7,-0.2,-1.3,-1.9,-2.3
CCC(=O)Oc1ccc2c(C)cc(=O)oc2c1C,6.2,6.3,-0.2,-2.1,-1.4,65.0*
CCOC(=O)c1c(NC(=O)CSc2nc3cccnc3n2C)sc(C(C)=O)c1C,17.2,43.3*,2.4,-0.3,-29.8,-0.4
COc1cc(C2C(C#N)=C(C)NC3=C2C(=O)c2ccccc23)cc(OC)c1OC (stereo not given),63.1*,82.3*,1.0,-0.9,-46.9,-4.3
COc1ccc(N2C(=O)CC(NCc3cccc(F)c3)C2=O)cc1 (stereo not given),-28.3,-8.0,-0.3,-0.8,.,0.2
Cc1cccc(-n2c(SCC(=O)Nc3nnc(C)s3)nnc2-c2ccoc2C)c1,-1.0,13.2,1.1,-0.6,-43.0,-2.6
CCCSc1nc(N2CCOCC2)c2c(c1C#N)CCCC2,.,7.8,0.9,23.2*,59.3,0.3
CC(C)(C)NC(=O)C(c1cccs1)N(CC1CCCO1)C(=O)Cn1nnc(-c2cccs2)n1 (stereo not given),-0.6,-1.8,-0.4,0.7,15.4,-0.1
COCCN(C(=O)c1ccccc1)c1nnc(-c2cccnc2)s1,-1.4,-7.1,0.5,-0.4,62.2*,-2.7
Clc1cccc(-c2nnc(SCc3nc4ccccc4[nH]3)n2Cc2ccco2)c1,26.7,15.0,0.8,0.3,-16.3,0.6
COc1ccc2c(c1)sc1nc(-c3ccccc3)cn12,64.6*,75.0*,-1.1,-1.3,-13.8,0.7
SMILES,5HT1a antag,5HT1E antag,5HT1E ag,S1P3 agonist,S1P1 ag-PAM,5HT1a ag
Clc1ccccc1CSc1nnc(-c2ccccn2)n1Cc1ccco1,31.9,2.7,-2.0,.,.,-1.9
CCCCC(c1nnnn1CC1CCCO1)N1CCN(c2nc3ccccc3s2)CC1 (stereo not given),26.4,19.5,10.4*,-1.0,38.1,-1.9
CC1(C)CC(=O)C(C=Nc2ccc3c(c2)OCO3)=C(O)C1,17.0,31.0*,-0.2,-1.3,20.1,-2.3
CCCC(=O)C1C(=O)CC(C)(C)C(c2cc(C)no2)C1=O (stereo not given),-7.3,-2.3,0.5,-0.2,.,0.2
c1ccc(CNc2ncnc3c2cnn3-c2ccccc2)cc1,7.2,28.7*,0.3,-0.3,6.1,2.2
O=C(NCc1cccs1)C1CCN(c2ccc(S(=O)(=O)N3CCOCC3)cc2Cl)CC1,27.4,40.4*,-0.2,-1.7,16.2,0.7
COc1cccc(-c2nnc(SCC(=O)N3CCCc4ccccc43)o2)c1,7.9,2.3,-0.6,-0.8,3.2,-2.0
CCOc1ccc(-c2nnc(-c3cccnc3)o2)cc1OCC,5.9,17.8,0.2,-1.0,89.1*,-2.8
CC1CCN(C(=O)CSc2nc3cccnc3n2C)CC1,-12.1,5.5,-1.1,-0.9,-2.4,89.2*
CCOc1ccc(-c2[nH]ncc2Oc2ccccc2OC)c(O)c1,-2.7,-2.7,0.9,0.5,-3.5,-3.8
c1cc(Nc2ncnc3sccc23)cc(-c2nnc3n2CCCCC3)c1,3.8,29.8*,0.0,0.4,-19.4,0.1
O=C(CSc1ccccc1)Nc1ccccc1N1CCOCC1,-3.3,8.5,-1.0,-0.3,-40.0,-4.3
C/C(Cl)=C\Cn1c(N2CCCCCC2)nc2c1c(=O)n(C)c(=O)n2C,17.1,35.1*,-0.7,2.0,-8.9,-0.6
Cc1cc(=O)oc2cc(OCC(=O)N3c4ccccc4CC3C)ccc12 (stereo not given),23.8,33.2*,0.1,-0.2,28.3,-0.7
Fc1ccc(N2CCN(C(c3cccs3)c3nnnn3CCc3ccccc3)CC2)cc1 (stereo not given),24.9,-5.0,0.8,0.6,18.9,2.1
c1ccc2c(N3CCCC3)nc(-c3ccncc3)nc2c1,4.9,0.2,1.1,-0.1,-24.4,0.8
CCC1CCCCN1C(=O)CSc1nnc(-c2ccco2)o1 (stereo not given),5.5,8.0,-1.2,-0.7,11.8,1.6
Brc1ccccc1-c1nnc(CSc2nncn2-c2ccccc2)o1,-13.9,-5.0,-0.3,0.2,8.8,171.1*
Cn1c(=O)c2c(nc(N3CCCCCC3)n2CC(=O)c2ccccc2)n(C)c1=O,5.3,6.2,0.2,-0.4,12.8,-0.6
Cc1cnc(C(=O)Nc2cccc(-c3nnc4n3CCCCC4)c2)cn1,8.5,10.0,-0.3,0.3,8.0,1.6
